Results pooled from the literature.
Target: Proto-oncogene tyrosine-protein kinase Src (SRC, Homo sapiens, UniProt P12931)

| SMILES | assay | conditions | remaining binding [%] |
| --- | --- | --- | --- |
| C[C@@H]1CCN(c2nccc(-c3cnn4ncccc34)n2)C1 | binding | 1 µM | 92 |
| CC(C)(C)c1ccc(-c2nc(CBr)nn2-c2cccc(O)c2)cc1 | cell-free assay, competition with immobilised ligand | 10 µM | 79 |
| Nc1ncc2c(n1)-c1c([nH]c3ccc(C#CC4CC4)cc13)CCCC2 | binding, competition with immobilised ligand | 1 µM | 100 |
| CN(c1nccc(-c2cnn3ncccc23)n1)C1CC1 | binding | 1 µM | 100 |
| C=CC(=O)N1CCC(C(=O)NCC(=O)N2CCN(c3nc(-c4cnc(N)nc4C(F)F)nc(N4CCOCC4)n3)CC2)CC1 | binding, competition with immobilised ligand | 1 µM | 91 |
| Nc1c(C(=O)NCc2ccc(C(=O)NCCCC3CCCCC3)cc2)cnn1-c1ccccc1 | cell-free assay, competition with immobilised ligand | 0.1 µM | 100 |
| COc1ncc2cc3ccccc3nc2c1C#N | cell-free assay, competition with immobilised ligand | 5 µM | 88 |
| CCN1CCN(Cc2ccc(C(=O)Nc3ccc(C)c(Oc4ccc5c(c4)CC(=O)N5)c3)cc2C(F)(F)F)CC1 | binding, competition with immobilised ligand | 1 µM | 78 |
| c1cnn2ncc(-c3ccnc(N4CCC45COC5)n3)c2c1 | binding | 1 µM | 100 |
| CNC(=O)Nc1ccc2c(c1)[C@@]1(CC2)OC(=O)N(CC(=O)N(Cc2ccc(F)cc2)[C@@H](C)C(F)(F)F)C1=O | cell-free assay, competition with immobilised ligand | 1 µM | 90 |
| CNC(=O)[C@@H]1CC[C@@H](n2c(-c3ccc4cnccc4c3)nc3ccc(C(=O)NCc4cccc(C(N)=O)c4)cc32)C1 | binding, competition with immobilised ligand | 1 µM | 100 |
| C[C@@H](c1ccc(-n2cnc3c(N)ncnc32)cc1)N1CCc2nn(C)c(Cc3ccccc3)c2C1=O | binding, competition with immobilised ligand | 0.1 µM | 98 |
| CN(C)c1ncc(F)c(-c2cnn3ncccc23)n1 | binding | 1 µM | 79 |
| O=C(Nc1c[nH]nc1C(=O)NC1CCNCC1)c1cc(F)cc(F)c1 | binding, competition with immobilised ligand | 1 µM | 100 |
| Cc1c(NC(=O)c2cc(C(N)=O)nc3cc(F)ccc23)c(C(F)(F)F)nn1Cc1ccc(C#N)cc1 | cell-free assay, competition with immobilised ligand | 1 µM | 81 |
| F[C@@H]1CCN(c2nccc(-c3cnn4ncccc34)n2)C1 | binding | 1 µM | 100 |
| O=C(NCCCN1CCOCC1)c1ccc(Nc2nccc(-c3cc4ccccc4s3)n2)cc1 | binding, competition with immobilised ligand | 1 µM | 100 |
| COc1ccc2c(O[C@@H]3C[C@H]4C(=O)N[C@]5(C(=O)O)CC5/C=C\CCCCC[C@H](NC(=O)OC5CCCC5)C(=O)N4C3)cc(-c3csc(NC(=O)C(C)C)n3)nc2c1C (stereo partly shown) | cell-free assay, competition with immobilised ligand | 1 µM | 100 |
| N[C@H]1CCN(c2nccc(-c3cnn4ncccc34)n2)C1 | binding | 1 µM | 88 |
| CCC(=N\O)/C(C)=C/c1ccc(F)cc1 | cell-free assay, competition with immobilised ligand | 1 µM | 91 |
| Cc1cnn2ncc(-c3ccnc(N(C)C)n3)c2c1 | binding | 1 µM | 100 |
| CN(C(=O)c1ccccc1)c1cc(N(C)c2ccc3c(c2)CCc2ccc(C(=O)NCCN4CCOCC4)cc2C3=O)ccc1F | cell-free assay, competition with immobilised ligand | 1 µM | 98 |
| O=C(c1ccc(Nc2ncc(Cl)c(-c3cc4ccccc4s3)n2)cc1)N1CCC(N2CCCC2)CC1 | binding, competition with immobilised ligand | 1 µM | 62 |
| CN(C)c1ncnc(-c2ccc3nc(Nc4cc(CN5CCN(C(=O)CC(F)(F)F)CC5)ccn4)[nH]c3c2)c1Cl | cell-free assay, competition with immobilised ligand | 1 µM | 100 |
| Cc1cnc(Nc2ccc(C(=O)N3CCC(N4CCCC4)CC3)cc2)nc1-c1cc2ccccc2s1 | binding, competition with immobilised ligand | 1 µM | 16 |
